The source of these data is PMC3855573 (Biochemistry, 2013).

Values joined by “and” are separate entries in the source; they are usually repeats but may differ in a detail not shown here. Equal values may be shown once. Read-outs that look alike come from different tables or passages of the source.

The conditions of assay [1]: read-out: KD of Mg for free ADP; previously determined; cited from earlier work.
The target of assay [2] is acto-MV FlAsH (Gallus gallus, UniProt Q02440, D297C/G292C/I296C/S293C/V295G). Nature of the assay: Mg dependence of ADP release rate constants. The following applies: read-out: KD.Mg, Eq. 14. Format: binding, chicken. The gist of the method: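 Acto-MV FlAsH·mantdADP (final 0.25 μM MV FlAsH, 0.5 μM actin, 10 μM mantdADP) stopped-flow mixed with 1 mM ATP at 25°C. Buffer: K50TCEP, pH 7.0, with 0.5–10 mM MgCl2; free Mg calculated from stability constants. FRET read with 365 nm excitation and 515 nm long-pass emission. Biexponential rate constants vs free Mg fitted to Eq. 14 to extrapolate Mg-free and Mg-saturated values and KD.Mg.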

Assay [3] deals with MV FlAsH (Gallus gallus, UniProt Q02440, D297C/G292C/I296C/S293C/V295G). The assay can be described thus: Actin-activated steady-state ATPase, NADH coupled assay. Format: biochemical, chicken. The following applies: 20 μM actin, 25°C.

As usually defined, the Kd is the concentration at which binding is half-saturated. Regarding `[Mg+2]` [Mg, magnesium], the Kd in assay [1] was 350 ± 300 µM; in assay [2] (actomyosin V strong ADP binding conformation), 900 ± 400 µM; in assay [2] (actomyosin V weak ADP binding conformation), 600 ± 300 µM. In assay [3] (high free Mg (3–9 mM) versus low free Mg (0.1–0.3 mM)), the “reduction in actin-activated ATPase activity” value was 50–60% and 60%.
For the compound `O=C(O)CN(CCN(CC(=O)O)CC(=O)O)CC(=O)O` [EDTA, reference compound], the “actin-activated ATPase rate” value in assay [3] (K50 buffer containing 4 mM EDTA (Mg free)) was found to be 0.06 s⁻¹.
